Data on 2 compounds can be found in ChEMBL document CHEMBL4196009, “Novel vitexin-inspired scaffold against leukemia” (Eur J Med Chem, 2018).

The source made the active and inactive calls. The calls are words filed in the database; no cut-off is given here.

The target of test [1] is T1, Retinoblastoma-associated protein (Homo sapiens) (UniProt P06400).
T1 sequence (whole entry): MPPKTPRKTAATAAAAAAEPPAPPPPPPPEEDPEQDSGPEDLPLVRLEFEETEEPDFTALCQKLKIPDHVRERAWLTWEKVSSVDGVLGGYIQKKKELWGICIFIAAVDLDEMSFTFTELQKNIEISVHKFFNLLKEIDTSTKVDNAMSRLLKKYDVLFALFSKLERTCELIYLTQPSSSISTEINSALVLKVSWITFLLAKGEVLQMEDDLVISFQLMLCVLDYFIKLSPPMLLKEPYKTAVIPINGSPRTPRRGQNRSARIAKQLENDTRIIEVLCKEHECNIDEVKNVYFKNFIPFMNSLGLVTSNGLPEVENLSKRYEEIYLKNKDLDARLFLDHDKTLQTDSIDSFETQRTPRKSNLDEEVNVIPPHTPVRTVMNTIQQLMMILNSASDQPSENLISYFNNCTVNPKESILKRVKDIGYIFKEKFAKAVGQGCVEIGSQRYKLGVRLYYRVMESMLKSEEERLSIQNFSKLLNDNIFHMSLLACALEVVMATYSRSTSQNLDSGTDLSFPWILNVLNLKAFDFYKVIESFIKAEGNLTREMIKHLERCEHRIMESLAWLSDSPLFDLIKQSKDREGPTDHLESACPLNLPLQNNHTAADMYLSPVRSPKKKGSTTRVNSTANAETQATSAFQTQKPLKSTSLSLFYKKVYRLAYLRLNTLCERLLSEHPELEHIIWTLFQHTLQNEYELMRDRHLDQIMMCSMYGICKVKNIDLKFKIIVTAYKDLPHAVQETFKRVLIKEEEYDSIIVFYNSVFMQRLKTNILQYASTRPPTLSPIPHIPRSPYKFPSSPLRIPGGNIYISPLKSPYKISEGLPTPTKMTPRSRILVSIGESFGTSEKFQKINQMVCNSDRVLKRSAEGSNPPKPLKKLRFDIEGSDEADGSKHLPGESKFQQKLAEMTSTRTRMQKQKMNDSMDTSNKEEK
As to the kind of experiment: Inhibition of Rb phosphorylation in human KOPN8 cells assessed as ratio of phosphorylated Rb to total Rb levels at 100 uM pre-treated with NAC for 1 hr and measured after 3 hrs by Western blot analysis relative to control. The format is cell-based. The method, boiled down:
(§1)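 KOPN-8 pre-B ALL cells were treated for 3 h and 24 h, with or without N-acetyl cysteine added to a parallel set of cells as an antioxidant/ROS quencher. Lysates were analysed by Western blot for phosphorylated Rb and total Rb. The same blots also probed PARP cleavage, Mcl-1, Ser-2-phosphorylated RNAPII CTD and cMyc.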

A further test relates to SUP-B15. As to the kind of experiment: Induction of apoptosis in human SUP-B15 cells assessed as late apoptotic cells at 10 uM after 24 hrs by Annexin V-FITC/propidium iodide staining-based flow cytometry (reference value: 2.2%). It is filed as functional.
The species named for test [2] is Homo sapiens. As to the kind of experiment: Inhibition of RNA polymerase 2 C-terminal domain phosphorylation at Ser2 residue in human KOPN8 cells at 10 uM after 24 hrs by Western blot analysis relative to control. It is filed as cell-based. In short, it runs like this: (§2)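 KOPN-8 cells were exposed to compound for 3 h and 24 h, with or without N-acetylcysteine added to a parallel set as antioxidant. Lysates were analysed by Western blot for cleaved PARP, Mcl-1, Ser-2-phosphorylated RNAPII CTD, cMyc, total Rb and pRb. Signals were compared against controls for dose-dependent change.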

For test [3], the species on record is Homo sapiens. In words: Inhibition of RNA polymerase 2 C-terminal domain phosphorylation at Ser2 residue in human KOPN8 cells at 100 uM after 3 hrs by Western blot analysis relative to control. It is filed as cell-based. The method, boiled down:
as §2

Test [4] addresses T1, Retinoblastoma-associated protein (Homo sapiens). In words: Inhibition of Rb phosphorylation in human KOPN8 cells assessed as ratio of phosphorylated Rb to total Rb levels at 10 uM pre-treated with NAC for 1 hr and measured after 24 hrs by Western blot analysis relative to control. It is filed as cell-based. The method, boiled down: as §1
The species entered for test [5] is Homo sapiens. In words: Inhibition of RNA polymerase 2 C-terminal domain phosphorylation at Ser2 residue in human KOPN8 cells at 30 uM pre-treated with NAC for 1 hr and measured after 3 hrs by Western blot analysis relative to control. The format is cell-based. In short, it runs like this:
as §2

The test system of test [6] is KOPN-8. In words: Induction of apoptosis in human KOPN8 cells assessed as effect on Mcl-1 level at 10 uM pre-treated with NAC for 1 hr and measured after 24 hrs by Western blot analysis relative to control. It is filed as functional.
Test [7] concerns KOPN-8. As to the kind of experiment: Cell cycle arrest in human KOPN8 cells assessed as accumulation at G2/M phase at 10 uM after 24 hrs by propidium iodide staining-based flow cytometry (reference value: 9.67%). The format is functional. The method, boiled down:
(§3)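 KOPN-8 cells treated 24 h alongside a DMSO vehicle and a staurosporine (2.0 µM) positive control. Apoptosis was scored by FITC Annexin V / propidium iodide flow cytometry with quadrant gating (early, late apoptotic). DNA content was measured by PI staining to give the percentage of cells in G0/G1, S and G2/M. Groups were compared by t-test; error bars are SD.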

The next test deals with MCF7. In words: Induction of oxidative stress in human MCF7 cells transfected with mRuby-Mito-7 with fugene assessed as increase in intracellular total ROS levels at 50 uM treated 30 mins post NAC addition measured after 1 hr by fluorimetric analysis. It is filed as functional, cell-based. The method, boiled down:
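MCF-7 cells carried an mRuby-Cox8A mitochondrial label. They were exposed to 50 of compound, alone or together with 50 of N-acetylcysteine, for 1 h. Cells were then stained with CellROX green (ex/em 485/520 nm) plus Hoechst 33342 nuclear stain. Total and mitochondrial ROS fluorescence was imaged in live cells and quantified relative to control.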

The test system of test [8] is KOPN-8. In words: Induction of apoptosis in human KOPN8 cells assessed as effect on Mcl-1 level at 30 uM pre-treated with NAC for 1 hr and measured after 24 hrs by Western blot analysis relative to control. The format is functional. The method, boiled down:
as §2

For test [9], the system named is KOPN-8. In words: Cell cycle arrest in human KOPN8 cells assessed as accumulation at G0/G1 phase at 5 uM after 24 hrs by propidium iodide staining-based flow cytometry (reference value: 24.77%). It is filed as functional. The method, boiled down:
as §3

The subject of test [10] is KOPN-8. As to the kind of experiment: Cell cycle arrest in human KOPN8 cells assessed as accumulation at S phase at 5 uM after 24 hrs by propidium iodide staining-based flow cytometry (reference value: 66.56%). The format is functional. In short, it runs like this:
as §3

Test [11] relates to KOPN-8. In words: Induction of apoptosis in human KOPN8 cells assessed as upregulation of cleaved PARP level at 0.5 uM after 3 hrs by Western blot analysis. The format is functional, cell-based. In short, it runs like this: as §2
Test [12] deals with KOPN-8. In words: Induction of apoptosis in human KOPN8 cells assessed as early apoptotic cells at 5 uM after 24 hrs by Annexin V-FITC/propidium iodide staining-based flow cytometry (reference value: 0.1%). The format is functional. The method, boiled down:
as §3

The test system of test [13] is KOPN-8. As to the kind of experiment: Induction of apoptosis in human KOPN8 cells assessed as viable cells at 5 uM after 24 hrs by Annexin V-FITC/propidium iodide staining-based flow cytometry (reference value: 85.2%). It is filed as functional. Particulars: KOPN-8, 24 h, read-out: Activity. In short, it runs like this: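 KOPN-8 cells were treated for 24 h, with a DMSO vehicle control and a staurosporine positive control. Cells were stained with FITC-Annexin V and propidium iodide and analysed by flow cytometry. Quadrant gating separated viable, early apoptotic, late apoptotic (Q2) and necrotic populations.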

For test [14], the system named is KOPN-8. In words: Induction of apoptosis in human KOPN8 cells assessed as upregulation of cleaved PARP level at 0.5 uM pre-treated with NAC for 1 hr and measured after 24 hrs by Western blot analysis. The format is functional, cell-based. In short, it runs like this:
as §2

For the compound `COc1ccc(-c2c(I)c(=O)c3c(OC)cc(OC)cc3n2S(=O)(=O)c2ccc(OC)cc2)cc1`, the fold change (FC) in test [1] was determined as 1.1; in the test filed under Homo sapiens [2] it was 1.8; in the test listed under Homo sapiens [3], 1.4; in test [4], 1; in the test filed under Homo sapiens [5], 0.9; in the test on KOPN-8 [6], 0.8. Further, the “fold change (FC)” value in the test on KOPN-8 [8] was found to be 0.7. Moreover, the results for the Activity in the test with SUP-B15 and in the test on KOPN-8 [7] were 7% and 27.12%, respectively. Further, the outcome in the test with MCF7 was inactive.

Regarding `CN(C)C(=O)c1cc2cnc(Nc3ccc(N4CCNCC4)cn3)nc2n1C1CCCC1` [RIBOCICLIB], the Activity came to 45.66% in the test with KOPN-8 [9], 25.55% with KOPN-8 [10] and 0.5% in the test on KOPN-8 [12]. Also, the outcome in the test with KOPN-8 [11] and with KOPN-8 [14] was Active. Moreover, the viability at 5 µM in the test on KOPN-8 [13] stood at 2.3%.
